According to PMC8273112 (ACS Infectious Diseases, 2021):
Structures can show the parent of a compound that is named as a salt.

How the values were obtained:
[1] = tested on: P. falciparum strain Tm90–C2B; assay: SYBR Green growth inhibition assay, P. falciparum Tm90-C2B; format: cell-based, Plasmodium falciparum; conditions: Plasmodium falciparum, TM90, 72 h, read-out: IC50 Tm90–C2B
How it was run: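 Human erythrocytes (≤28 days old), 2% hematocrit, asynchronous culture at 0.2% initial parasitemia, in RPMI-1640 with HEPES, hypoxanthine, glucose, glutamine and Albumax II. 2-fold serial dilution starting at 20 μM, quadruplicate. Incubated 72 h at 37 °C under 5% O2/5% CO2/90% N2. SYBR Green I dye-detergent added for at least 1 h in the dark; fluorescence read at 497/520 nm, normalized to untreated wells, plotted against log concentration.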

[2] = tested on: Plasmodium falciparum strain D6; assay: SYBR Green growth inhibition assay, P. falciparum D6; format: cell-based; conditions: Plasmodium falciparum, D6, 72 h, read-out: IC50 D6
[3] = tested on: Plasmodium falciparum strain Dd2; assay: SYBR Green growth inhibition assay, P. falciparum Dd2; format: cell-based; conditions: Plasmodium falciparum, DD2, 72 h, read-out: IC50 Dd2
[4] = tested on: P. falciparum A6 (SB1-A6); assay: SYBR Green growth inhibition assay, P. falciparum A6; format: cell-based, Plasmodium falciparum; conditions: Plasmodium falciparum, 72 h, read-out: IC50 A6
How it was run: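 Asynchronous parasites grown in human erythrocytes in RPMI-1640 with HEPES, hypoxanthine and Albumax II under 5% O2/5% CO2/90% N2 at 37 °C. Test compound in 2-fold serial dilution from 20 μM, run in quadruplicate, at 2% hematocrit and 0.2% starting parasitemia for 72 h. SYBR Green I lysis dye added for ≥1 h in the dark. Fluorescence read at 497/520 nm, normalized to untreated wells and plotted against log concentration.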

| SMILES | IC50 [1] | IC50 [2] | IC50 [3] | IC50 [4] |
| --- | --- | --- | --- | --- |
| N=C(N/N=C/c1ccccc1F)N/N=C/c1ccccc1F [Compound 2, 2,2′-Bis[(2-fluorophenyl)methylene]carbonimidic Dihydrazide Hydrochloride] | > 5 µM | 2.87 µM | 4.59 µM | 1.89 µM |
| N=C(N/N=C/c1cccc(F)c1)N/N=C/c1cccc(F)c1 [Compound 3, 2,2′-Bis[(3-fluorophenyl)methylene]carbonimidic Dihydrazide Hydrochloride] | > 5 µM | 0.767 µM | > 5 µM | 0.426 µM |
| N=C(N/N=C/c1ccc(F)cc1)N/N=C/c1ccc(F)cc1 [Compound 4, 2,2′-Bis[(4-fluorophenyl)methylene]carbonimidic Dihydrazide Hydrochloride] | 4.9 µM | 1.02 µM | 3.79 µM | 0.369 µM |
| N=C(N/N=C/c1ccccc1Cl)N/N=C/c1ccccc1Cl [Compound 5, 2,2′-Bis[(2-chlorophenyl)methylene]carbonimidic Dihydrazide Hydrochloride] | 1.22 µM | 0.334 µM | 0.961 µM | 0.348 µM |
| N=C(N/N=C/c1cccc(Cl)c1)N/N=C/c1cccc(Cl)c1 [Compound 6, 2,2′-Bis[(3-chlorophenyl)methylene]carbonimidic Dihydrazide Hydrochloride] | 0.664 µM | 0.202 µM | 0.567 µM | 0.237 µM |
| N=C(N/N=C/c1ccccc1Br)N/N=C/c1ccccc1Br [Compound 7, 2,2′-Bis[(2-bromophenyl)methylene]carbonimidic Dihydrazide Hydrochloride] | 0.974 µM | 0.28 µM | 0.715 µM | 0.876 µM |
| N=C(N/N=C/c1cccc(Br)c1)N/N=C/c1cccc(Br)c1 [Compound 8, 2,2′-Bis[(3-bromophenyl)methylene]carbonimidic Dihydrazide Hydrochloride] | 1.84 µM | 0.572 µM | 1.52 µM | 0.502 µM |
| N=C(N/N=C/c1ccc(Br)cc1)N/N=C/c1ccc(Br)cc1 [Compound 9, 2,2′-Bis[(4-bromophenyl)methylene]carbonimidic Dihydrazide Hydrochloride] | 0.899 µM | 0.277 µM | 0.876 µM | 0.269 µM |
| Cc1ccc(/C=N/NC(=N)N/N=C/c2ccc(C)cc2)cc1 [Compound 10, 2,2′-Bis[(4-methylphenyl)methylene]carbonimidic Dihydrazide Hydrochloride] | 2.53 µM | 0.905 µM | 2.43 µM | > 5 µM |
| COc1ccc(/C=N/NC(=N)N/N=C/c2ccc(OC)cc2)cc1 [Compound 11, 2,2′-Bis[(4-methoxyphenyl)methylene]carbonimidic Dihydrazide Hydrochloride] | > 5 µM | 0.263 µM | 1.6 µM | 0.289 µM |
| N=C(N/N=C/c1ccc(C(F)(F)F)cc1)N/N=C/c1ccc(C(F)(F)F)cc1 [Compound 12, 2,2′-Bis[(4-trifluoromethylphenyl)methylene]carbonimidic Dihydrazide Hydrochloride] | 2.74 µM | 0.614 µM | 1.54 µM | 0.567 µM |
| N=C(N/N=C/c1ccccc1OC(F)(F)F)N/N=C/c1ccccc1OC(F)(F)F [Compound 14, 2,2′-Bis[(2-trifluoromethoxyphenyl)methylene]carbonimidic Dihydrazide Hydrochloride] | > 5 µM | 1.08 µM | 2.33 µM | 0.391 µM |
| N=C(N/N=C/c1cccc(OC(F)(F)F)c1)N/N=C/c1cccc(OC(F)(F)F)c1 [Compound 15, 2,2′-Bis[(3-trifluoromethoxyphenyl)methylene]carbonimidic Dihydrazide Hydrochloride] | 2.99 µM | 0.67 µM | 1.57 µM | 0.689 µM |
